# Measured values as given in ChEMBL document CHEMBL5724801, “EUbOPEN Chemogenomics Library - Multiplex” (2024).
# Where “and” joins values, the source holds several entries; their conditions need not be identical. Equal entries are not always repeated.
# Tested on: U2OS
# Assay: Multiplex assay against U2OS
# Type: toxicity, cell-based
# Conditions: human
# In short: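 With compound added, live cells were imaged on a CQ1 microscope at 37°C and 5% CO2; staining with Hoechst33342, BioTracker Green Microtubule Cytoskeleton Dye, MitoTracker Red and Annexin V Alexa Fluor 680 had been done at seeding. The CellPathfinder machine-learning gating scheme split cells into Hoechst high-intensity objects or normal cells, normal cells into healthy, pyknosed or fragmented nuclei, and pyknosed cells into mitotic or apoptotic. The tubulin, mitochondrial-mass and membrane-permeability phenotypes are per cents of healthy-nucleus cells.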
# [1] = 12 h, 1 µM, compound concentration 1 uM
# [2] = 12 h, 10 µM, compound concentration 10 uM
# [3] = 24 h, 1 µM, compound concentration 1 uM
# [4] = 24 h, 10 µM, compound concentration 10 uM
# [5] = 48 h, 1 µM, compound concentration 1 uM
# [6] = 48 h, 10 µM, compound concentration 10 uM
smiles,measurement,setting,value
COc1cc2nc(N3CCN(C(=O)COc4c(OC)cccc4C(C)C)CC3)nc(N)c2cc1OC.Cl.Cl,Population Apoptotic (%),[1],67% and 33%
same,Population Fragmented Nuclei (%),[1],21% and 10%
same,Population Healthy Nuclei (%),[1],66% and 84%
same,Population Hoechst High Intensity Objects (%),[1],3% and 2%
same,Population Membrane Permeable-Phenotype (%),[1],10%
same,Population Mitochondria Different-Phenotype (%),[1],5% and 6%
same,Population Mitotic Cells (%),[1],32% and 66%
same,Population Normal (%),[1],96% and 97%
same,Population Pyknosed Nuclei (%),[1],11% and 4%
same,Population Tubulin-Different-Phenotype (%),[1],6%
same,Total Cell Count,[1],256 and 136
same,Population Apoptotic (%),[2],55% and 66%
same,Population Fragmented Nuclei (%),[2],30% and 19%
same,Population Healthy Nuclei (%),[2],43% and 48%
same,Population Hoechst High Intensity Objects (%),[2],3% and 0%
same,Population Membrane Permeable-Phenotype (%),[2],60% and 54%
same,Population Mitochondria Different-Phenotype (%),[2],55% and 65%
same,Population Mitotic Cells (%),[2],44% and 33%
same,Population Normal (%),[2],96% and 99%
same,Population Pyknosed Nuclei (%),[2],25% and 32%
same,Population Tubulin-Different-Phenotype (%),[2],75% and 68%
same,Total Cell Count,[2],233 and 151
same,Population Apoptotic (%),[3],84% and 80%
same,Population Fragmented Nuclei (%),[3],21% and 15%
same,Population Healthy Nuclei (%),[3],67% and 77%
same,Population Hoechst High Intensity Objects (%),[3],3% and 0%
same,Population Membrane Permeable-Phenotype (%),[3],6% and 10%
same,Population Mitochondria Different-Phenotype (%),[3],8% and 7%
same,Population Mitotic Cells (%),[3],15% and 20%
same,Population Normal (%),[3],96% and 99%
same,Population Pyknosed Nuclei (%),[3],11% and 6%
same,Population Tubulin-Different-Phenotype (%),[3],4% and 5%
same,Total Cell Count,[3],297 and 154
same,Population Apoptotic (%),[4],76% and 87%
same,Population Fragmented Nuclei (%),[4],30% and 20%
same,Population Healthy Nuclei (%),[4],36% and 40%
same,Population Hoechst High Intensity Objects (%),[4],9% and 12%
same,Population Membrane Permeable-Phenotype (%),[4],40% and 49%
same,Population Mitochondria Different-Phenotype (%),[4],49% and 50%
same,Population Mitotic Cells (%),[4],24% and 12%
same,Population Normal (%),[4],90% and 87%
same,Population Pyknosed Nuclei (%),[4],33% and 39%
same,Population Tubulin-Different-Phenotype (%),[4],50% and 60%
same,Total Cell Count,[4],246 and 185
same,Population Apoptotic (%),[5],83% and 75%
same,Population Fragmented Nuclei (%),[5],20% and 16%
same,Population Healthy Nuclei (%),[5],70% and 72%
same,Population Hoechst High Intensity Objects (%),[5],2% and 3%
same,Population Membrane Permeable-Phenotype (%),[5],6% and 7%
same,Population Mitochondria Different-Phenotype (%),[5],6%
same,Population Mitotic Cells (%),[5],16% and 25%
same,Population Normal (%),[5],97% and 96%
same,Population Pyknosed Nuclei (%),[5],8% and 11%
same,Population Tubulin-Different-Phenotype (%),[5],4% and 6%
same,Total Cell Count,[5],441 and 225
same,Population Apoptotic (%),[6],88% and 93%
same,Population Fragmented Nuclei (%),[6],40% and 24%
same,Population Healthy Nuclei (%),[6],21% and 23%
same,Population Hoechst High Intensity Objects (%),[6],31% and 32%
same,Population Membrane Permeable-Phenotype (%),[6],13% and 27%
same,Population Mitochondria Different-Phenotype (%),[6],30% and 10%
same,Population Mitotic Cells (%),[6],11% and 6%
same,Population Normal (%),[6],68% and 67%
same,Population Pyknosed Nuclei (%),[6],38% and 51%
same,Population Tubulin-Different-Phenotype (%),[6],13% and 24%
same,Total Cell Count,[6],296 and 180
Cc1c(Cc2ccc3ccccc3n2)c2cc(F)ccc2n1CC(=O)O [TIMAPIPRANT],Population Apoptotic (%),[1],84% and 83%
same,Population Fragmented Nuclei (%),[1],21% and 22%
same,Population Healthy Nuclei (%),[1],69% and 70%
same,Population Hoechst High Intensity Objects (%),[1],2% and 1%
same,Population Membrane Permeable-Phenotype (%),[1],3% and 4%
same,Population Mitochondria Different-Phenotype (%),[1],1% and 4%
same,Population Mitotic Cells (%),[1],16%
same,Population Normal (%),[1],97% and 98%
same,Population Pyknosed Nuclei (%),[1],8% and 6%
same,Population Tubulin-Different-Phenotype (%),[1],1% and 3%
same,Population Apoptotic (%),[2],75% and 68%
same,Population Fragmented Nuclei (%),[2],30% and 12%
same,Population Healthy Nuclei (%),[2],62% and 75%
same,Population Hoechst High Intensity Objects (%),[2],2% and 0%
same,Population Membrane Permeable-Phenotype (%),[2],4% and 6%
same,Population Mitochondria Different-Phenotype (%),[2],1% and 3%
same,Population Mitotic Cells (%),[2],25% and 31%
same,Population Normal (%),[2],97% and 99%
same,Population Pyknosed Nuclei (%),[2],6% and 12%
same,Population Tubulin-Different-Phenotype (%),[2],2% and 3%
same,Total Cell Count,[2],244 and 132
same,Population Apoptotic (%),[3],96% and 100%
same,Population Fragmented Nuclei (%),[3],18% and 19%
same,Population Healthy Nuclei (%),[3],73%
same,Population Hoechst High Intensity Objects (%),[3],1%
same,Population Membrane Permeable-Phenotype (%),[3],6% and 7%
same,Population Mitochondria Different-Phenotype (%),[3],3% and 2%
same,Population Mitotic Cells (%),[3],3% and 0%
same,Population Normal (%),[3],98%
same,Population Pyknosed Nuclei (%),[3],7%
same,Population Tubulin-Different-Phenotype (%),[3],4% and 3%
same,Population Apoptotic (%),[4],94% and 72%
same,Population Fragmented Nuclei (%),[4],26% and 18%
same,Population Healthy Nuclei (%),[4],66% and 74%
same,Population Hoechst High Intensity Objects (%),[4],1% and 0%
same,Population Membrane Permeable-Phenotype (%),[4],6% and 8%
same,Population Mitochondria Different-Phenotype (%),[4],2%
same,Population Normal (%),[4],98% and 100%
same,Population Pyknosed Nuclei (%),[4],6% and 7%
same,Population Tubulin-Different-Phenotype (%),[4],3%
same,Total Cell Count,[4],278 and 152
same,Population Apoptotic (%),[5],88% and 90%
same,Population Fragmented Nuclei (%),[5],16% and 22%
same,Population Healthy Nuclei (%),[5],77% and 71%
same,Population Hoechst High Intensity Objects (%),[5],1% and 2%
same,Population Membrane Permeable-Phenotype (%),[5],4% and 12%
same,Population Mitochondria Different-Phenotype (%),[5],3% and 5%
same,Population Mitotic Cells (%),[5],11% and 10%
same,Population Normal (%),[5],98% and 97%
same,Population Pyknosed Nuclei (%),[5],6%
same,Population Tubulin-Different-Phenotype (%),[5],3% and 6%
same,Population Apoptotic (%),[6],100% and 92%
same,Population Fragmented Nuclei (%),[6],19% and 13%
same,Population Healthy Nuclei (%),[6],74% and 80%
same,Population Hoechst High Intensity Objects (%),[6],0% and 2%
same,Population Membrane Permeable-Phenotype (%),[6],3% and 5%
same,Population Mitochondria Different-Phenotype (%),[6],1% and 3%
same,Population Mitotic Cells (%),[6],0% and 7%
same,Population Normal (%),[6],99% and 97%
same,Population Pyknosed Nuclei (%),[6],6%
same,Population Tubulin-Different-Phenotype (%),[6],1% and 3%
same,Total Cell Count,[6],392 and 204
c1cc(OCCCN2CCCCC2)ccc1CN1CCCCC1 [JNJ-5207852],Population Apoptotic (%),[1],76% and 58%
same,Population Fragmented Nuclei (%),[1],29% and 25%
same,Population Healthy Nuclei (%),[1],65% and 62%
same,Population Hoechst High Intensity Objects (%),[1],2% and 0%
same,Population Membrane Permeable-Phenotype (%),[1],5% and 7%
same,Population Mitochondria Different-Phenotype (%),[1],3%
same,Population Mitotic Cells (%),[1],23% and 41%
same,Population Normal (%),[1],97% and 99%
same,Population Pyknosed Nuclei (%),[1],5% and 11%
same,Population Tubulin-Different-Phenotype (%),[1],3%
same,Total Cell Count,[1],253 and 106
same,Population Apoptotic (%),[2],73% and 85%
same,Population Fragmented Nuclei (%),[2],34% and 13%
same,Population Healthy Nuclei (%),[2],57% and 80%
same,Population Hoechst High Intensity Objects (%),[2],2% and 4%
same,Population Membrane Permeable-Phenotype (%),[2],5% and 7%
same,Population Mitochondria Different-Phenotype (%),[2],3% and 9%
same,Population Mitotic Cells (%),[2],26% and 14%
same,Population Normal (%),[2],97% and 95%
same,Population Pyknosed Nuclei (%),[2],8% and 6%
same,Population Tubulin-Different-Phenotype (%),[2],3% and 6%
same,Total Cell Count,[2],228 and 120
same,Population Apoptotic (%),[3],84% and 66%
same,Population Fragmented Nuclei (%),[3],25% and 21%
same,Population Healthy Nuclei (%),[3],65% and 68%
same,Population Hoechst High Intensity Objects (%),[3],1% and 0%
same,Population Membrane Permeable-Phenotype (%),[3],3% and 4%
same,Population Mitochondria Different-Phenotype (%),[3],2%
same,Population Mitotic Cells (%),[3],16% and 33%
same,Population Normal (%),[3],98% and 100%
same,Population Pyknosed Nuclei (%),[3],8% and 10%
same,Population Tubulin-Different-Phenotype (%),[3],2% and 4%
same,Total Cell Count,[3],287 and 119
same,Population Apoptotic (%),[4],82% and 84%
same,Population Fragmented Nuclei (%),[4],28% and 10%
same,Population Healthy Nuclei (%),[4],62% and 80%
same,Population Hoechst High Intensity Objects (%),[4],1%
same,Population Membrane Permeable-Phenotype (%),[4],4% and 8%
same,Population Mitochondria Different-Phenotype (%),[4],3% and 5%
same,Population Mitotic Cells (%),[4],17% and 15%
same,Population Normal (%),[4],98%
same,Population Pyknosed Nuclei (%),[4],8%
same,Population Tubulin-Different-Phenotype (%),[4],3% and 8%
same,Total Cell Count,[4],271 and 157
same,Population Apoptotic (%),[5],82% and 76%
same,Population Fragmented Nuclei (%),[5],21% and 19%
same,Population Healthy Nuclei (%),[5],69% and 71%
same,Population Hoechst High Intensity Objects (%),[5],2% and 3%
same,Population Membrane Permeable-Phenotype (%),[5],4% and 9%
same,Population Mitochondria Different-Phenotype (%),[5],2% and 4%
same,Population Mitotic Cells (%),[5],17% and 23%
same,Population Normal (%),[5],97% and 96%
same,Population Pyknosed Nuclei (%),[5],8%
same,Population Tubulin-Different-Phenotype (%),[5],4% and 3%
same,Total Cell Count,[5],400 and 152
same,Population Apoptotic (%),[6],86% and 93%
same,Population Fragmented Nuclei (%),[6],22% and 14%
same,Population Healthy Nuclei (%),[6],70% and 78%
same,Population Hoechst High Intensity Objects (%),[6],2% and 1%
same,Population Membrane Permeable-Phenotype (%),[6],7% and 6%
same,Population Mitochondria Different-Phenotype (%),[6],3% and 2%
same,Population Mitotic Cells (%),[6],13% and 6%
same,Population Normal (%),[6],97% and 98%
same,Population Pyknosed Nuclei (%),[6],6%
same,Population Tubulin-Different-Phenotype (%),[6],5% and 4%
same,Total Cell Count,[6],345 and 245
